How the values were obtained:
[1] = system: CCRF-SB; assay: Cytotoxicity against human CCRF-SB cells after 96 hrs by MTT assay; type: functional
Outline: (§1)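 Cells were seeded at 1×10^5 cells/mL: leukaemia/lymphoma lines in RPMI-1640, solid tumour and fibroblast lines in specific media, all with 10% FCS. Serial compound dilutions were applied for 96 h at 37 °C, 5% CO2, under conditions allowing controls at least three rounds of multiplication. Viability was read by MTT. CC50 by linear regression. Mean of three determinations.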

[2] = system: Human immunodeficiency virus 1; assay: Antiviral activity against HIV1 3B infected in human MT4 cells assessed as inhibition of virus-induced cytopathogenicity after 4 days by MTT assay; type: functional, organism-based; settings: Human immunodeficiency virus 1, 3B, MT4, 96 h
Outline: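 MT-4 cells (1×10^4 per well) were infected with HIV-1 IIIB at 100 CCID50, m.o.i. 0.01, together with serial compound dilutions. Viability was read by MTT after 4 days at 37 °C. EC50 was taken by linear regression versus untreated controls. Mean of three determinations.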

[3] = system: HepG2; assay: Cytotoxicity against human HepG2 cells after 96 hrs by MTT assay; type: functional; settings: HepG2, 96 h; outline: as §1
[4] = system: CCRF-CEM; assay: Cytotoxicity against human CCRF-CEM cells after 96 hrs by MTT assay; type: functional; outline: as §1
[5] = system: MCF7; assay: Cytotoxicity against human MCF7 cells after 96 hrs by MTT assay; type: functional; settings: MCF7, 96 h; outline: as §1
[6] = system: Poliovirus 1; assay: Antiviral activity against Human poliovirus 1 strain Sabin Chat infected in african green monkey Vero 76 cells assessed as virus-induced reduction of plaque formation after 2 days using crystal violet staining; type: functional, cell-based; settings: Enterovirus C, 48 h
[7] = Inhibition of HCV1b BK 6xHis-tagged recombinant NS5B Cdelta 21 RNA dependent RNA polymerase expressed in Escherichia coli (DE3) using GTP as substrate preincubated for 30 mins before substrate addition measured after 120 mins by fluorescence assay; set-up: species or system Hepatitis C virus (isolate BK)
Outline: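 His-tagged NS5B (BVDV C-terminal Δ24; HCV1b Δ21) from E. coli Rosetta 2(DE3)pLysS, Ni-NTA purified, 500–600 ng per 20 μL. The template was poly(rC) 10 μg/mL and the primer oligo(rG)12 0.1 μg/mL, with GTP 80 μM. Buffer: 20 mM Tris pH 7.0, 0.5 mM MnCl2 or 5 mM MgCl2, 5% DMSO. Enzyme/drug 30 min at RT, then GTP added; 120 min at 37 °C (BVDV) or 25 °C (HCV). Read-out was dsRNA dye fluorescence (ex 480/em 520). IC50 from dose–response fits.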

[8] = Inhibition of Bovine viral diarrhea virus 1-NADL recombinant NS5B Cdelta 21 RNA dependent RNA polymerase expressed in Escherichia coli (DE3) using GTP as substrate preincubated for 30 mins before substrate addition measured after 120 mins by fluorescence assay
[9] = Cytotoxicity against MDBK cells after 48 to 96 hrs by MTT assay; type: cell-based, Bos taurus; settings: cattle
Outline: (§2)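 MDBK seeded at 6×10^5 and BHK at 1×10^6 cells/mL in MEM-Earle's with L-glutamine, 1 mM pyruvate, kanamycin, plus 10% horse serum (MDBK) or 10% FBS (BHK). Cells were grown at 37 °C, 5% CO2 with serial compound dilutions (DMSO stocks diluted in medium). Viability by MTT after 48–96 h. CC50 was taken by linear regression versus untreated controls; three independent determinations.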

[10] = Antiviral activity against Bovine viral diarrhea virus 1-NADL infected in MDBK cells assessed as inhibition of virus-induced cytopathogenicity after 3 to 4 days by MTT assay; type: functional, cell-based; settings: Bovine viral diarrhea virus isolates and strains
Outline: (§3)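 Host cells were seeded in 96-well plates at 3×10^4 cells/well (MDBK) or 5×10^4 cells/well (BHK-21) and grown to confluent monolayers overnight. They were infected at m.o.i. 0.01 in maintenance MEM with 0.5% inactivated FBS. Serial compound dilutions were added after 1 h. Viability was read by MTT after 3–4 days at 37 °C. EC50 was taken by linear regression against untreated controls. Mean of three determinations.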

[11] = Antiviral activity against Vaccinia virus Lister Elstree infected in african green monkey Vero 76 cells assessed as reduction of virus-induced plaque formation after 3 days using crystal violet staining; type: functional, cell-based; settings: 72 h
[12] = Cytotoxicity against human MT4 cells after 96 hrs by MTT assay; type: cell-based
Outline: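 Exponentially growing MT-4 cells seeded at 1×10^5 cells/mL in RPMI-1640 with 10% FBS, penicillin and streptomycin. Incubated with serial compound dilutions at 37 °C, 5% CO2 for 96 h; viability by MTT. CC50 by linear regression relative to untreated controls; mean of three independent determinations.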

[13] = system: Human orthopneumovirus; assay: Antiviral activity against Human respiratory syncytial virus A2 infected in african green monkey Vero 76 cells assessed as reduction of virus-induced plaque formation after 5 days using crystal violet staining; type: functional, organism-based; settings: 120 h
[14] = system: Vesicular stomatitis Indiana virus; assay: Antiviral activity against clinical isolate Vesicular stomatitis Indiana virus infected in african green monkey Vero 76 cells assessed as reduction of virus-induced plaque formation after 2 days using crystal violet staining; type: functional, organism-based; settings: 48 h
[15] = system: Coxsackievirus B5; assay: Antiviral activity against Human coxsackievirus B5 Ohio-1 infected in african green monkey Vero 76 cells assessed as reduction of virus-induced plaque formation after 3 days using crystal violet staining; type: functional, organism-based; settings: Enterovirus B, Ohio-1, Vero, 72 h
[16] = system: Yellow fever virus; assay: Antiviral activity against Yellow fever virus 17D Stamaril Pasteur J07B01 infected in hamster BHK21 cells assessed as inhibition of virus-induced cytopathogenicity after 3 to 4 days by MTT assay; type: functional, cell-based; settings: Stamaril Pasteur J07B01, BHK-21; outline: as §3
[17] = system: WIL2-NS; assay: Cytotoxicity against human WIL2-NS cells after 96 hrs by MTT assay; type: functional; outline: as §1
[18] = Cytotoxicity against BHK21 cells after 48 to 96 hrs by MTT assay; type: cell-based, Mesocricetus auratus, BHK-21; settings: hamster; outline: as §2
[19] = Cytotoxicity against human CRL7065 cells after 96 hrs by MTT assay; type: cell-based, CRL-7065
Outline: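 Foreskin fibroblasts seeded at 1×10^5 cells/mL in specific medium with 10% FCS and antibiotics; serial compound dilutions, 37 °C, 5% CO2, 96 h, under conditions allowing untreated controls at least three rounds of multiplication. MTT read-out; concentration reducing proliferation by 50% by linear regression versus untreated controls; three independent determinations.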

[20] = system: Reovirus sp.; assay: Antiviral activity against Reovirus type-1 3651 infected in hamster BHK21 cells assessed as inhibition of virus-induced cytopathogenicity after 3 to 4 days by MTT assay; type: functional, organism-based; settings: Reovirus sp., 3651, BHK-21; outline: as §3
[21] = system: SK-MES-1; assay: Cytotoxicity against human SKMES1 cells after 96 hrs by MTT assay; type: functional; settings: SK-MES-1, 96 h; outline: as §1
[22] = Cytotoxicity against african green monkey Vero 76 cells after 48 to 96 hrs by crystal violet staining; type: cell-based; settings: chlorocebus sabaeus
Outline: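 Vero-76 cells were seeded at 4×10^5 cells/mL in D-MEM with L-glutamine, kanamycin and 10% FBS, then exposed to serial compound dilutions at 37 °C, 5% CO2 for 48–96 h. Viability was read by crystal violet staining. 50% cytotoxic concentration by linear regression relative to untreated controls; mean of three independent determinations.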

[23] = system: DU-145; assay: Cytotoxicity against human DU145 cells after 96 hrs by MTT assay; type: functional; settings: DU-145, 96 h; outline: as §1
[24] = system: SK-MEL-28; assay: Cytotoxicity against human SK-MEL-28 cells after 96 hrs by MTT assay; type: functional; settings: SK-MEL-28, 96 h; outline: as §1
[25] = system: Human alphaherpesvirus 1; assay: Antiviral activity against Human herpesvirus 1 strain KOS infected in african green monkey Vero 76 cells assessed as reduction of virus-induced plaque formation after 3 days using crystal violet staining; type: functional, organism-based; settings: Human alphaherpesvirus 1, KOS, 72 h
[26] = system: Hepatitis C virus; assay: Antiviral activity against HCV1b infected in human GS4.1 cells assessed as inhibition of virus-induced cytopathogenicity by measuring viral NS4A protein level after 72 hrs by ELISA; type: functional, organism-based, Hepacivirus hominis; settings: genotype 1b
Outline: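 GS4.1 cells are Huh-7 cells carrying a genotype 1b subgenomic replicon, kept in 0.5 mg/mL G418. They were seeded at 7.5×10^3 cells/well with two-fold serial dilutions of compound (top 75 μM) and incubated 72 h at 37 °C. Huh-7 cells without the replicon served as negative control. NS4A was measured by cell ELISA with anti-NS4A mAb A-236, peroxidase and o-phenylenediamine, A492. EC50 came from four-parameter sigmoidal fit.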

[27] = Cytotoxicity against human GS4.1 cells; type: cell-based
Outline: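 Huh-7 cells carrying HCV genotype 1b subgenomic replicon, grown in D-MEM/10% FBS with 0.5 mg/mL G418. Seeded at 7.5×10^3 cells/well with two-fold serial dilutions (top 75 μM), incubated 72 h at 37 °C. Viability by MTS-type Cell Titer 96 Aqueous One reagent; CC50 from % cytotoxicity versus concentration curves.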

[28] = Cytotoxicity against human MRC5 cells after 96 hrs by MTT assay; type: cell-based; outline: as §1

O=c1[nH]c2cc3cccnc3c(Cl)c2nc1Cc1ccccc1
CC50 [1]: 25 µM
EC50 [2]: > 15 µM
CC50 [3]: 72 µM
CC50 [4]: 19 µM
CC50 [5]: > 100 µM
EC50 [6]: > 88 µM
IC50 [7]: > 10 µM
IC50 [8]: 1.2 µM
CC50 [9]: > 100 µM
EC50 [10]: 2.6 µM
EC50 [11]: > 88 µM
CC50 at 96 h [12]: 15 µM
EC50 [13]: > 88 µM
EC50 [14]: > 88 µM
EC50 [15]: > 88 µM
EC50 [16]: > 100 µM
CC50 [17]: 33 µM
CC50 [18]: > 100 µM
CC50 at 96 h [19]: > 100 µM
EC50 [20]: > 100 µM
CC50 [21]: > 100 µM
CC50 [22]: 88 µM
CC50 [23]: ≥ 100 µM
CC50 [24]: > 100 µM
EC50 [25]: > 88 µM
EC50 [26]: > 65 µM
CC50 [27]: 65 µM

O=c1[nH]c2cc3c(O)ccnc3c(Cl)c2nc1-c1ccccc1
EC50 [2]: > 100 µM
EC50 [6]: > 100 µM
CC50 [9]: > 100 µM
EC50 [10]: 100 µM
EC50 [11]: > 100 µM
CC50 at 96 h [12]: > 100 µM
EC50 [13]: > 100 µM
EC50 [14]: > 100 µM
EC50 [15]: > 100 µM
EC50 [16]: > 100 µM
CC50 [18]: > 100 µM
EC50 [20]: > 100 µM
CC50 [22]: ≥ 100 µM
EC50 [25]: ≥ 100 µM

CC[C@@]1(O)C(=O)OCc2c1cc1n(c2=O)Cc2cc3ccccc3nc2-1 [CAMPTOTHECIN]
CC50 [1]: 0.004 µM
CC50 [3]: 0.02 µM
CC50 [4]: 0.003 µM
CC50 [5]: 0.02 µM
CC50 [17]: 0.005 µM
CC50 at 96 h [19]: 0.3 µM
CC50 [21]: 0.03 µM
CC50 at 96 h [28]: 0.2 µM
CC50 [23]: 0.015 µM
CC50 [24]: 0.07 µM
